# Assay results: PubChem BioAssay AID463111 (Johns Hopkins Ion Channel Center, 2010)
# The campaign covered roughly 310,000 compounds. About 2,800 (0.9%) were called active.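 Rule for the calls: active = B-score of the integrated calcium signal more than 4 SD below the library mean, with starting fluorescence not abnormally high; inactive = the rest.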 What follows is part of a selection rich in actives, with near analogues and random picks from the rest.
# Experiment: RGS4 potentiators or activators, primary screen, cell-based, HEK293 M3R inducible RGS4, calcium flux (AID 463111);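 for B-score: negative B-score means reduced calcium response which marks RGS4 activation or potentiation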
# Conditions: HEK293 M3R/inducible RGS4, carbachol calcium flux Fluo4, at 10 µM; hits give low values
# Method in brief: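 System: HEK293 FlpIn-TREx cells, stable M3R, doxycycline-inducible RGS4. Timing: overnight RGS4 induction, 30 min dye load 37 °C, 20 min compound RT. Also added: carbachol, ECmax concentration. Measured by: Fluo4 fluorescence kinetic imaging of calcium. Evaluation: integrated calcium ratio converted to B score.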
row,SMILES,B-score
1,COc1ccc(C(=O)C2CCCN(Cc3ccc(C)s3)C2)cc1OC (stereo not given),inactive
2,COc1ccc(-c2nn(CCC#N)cc2C(=O)O)cc1,inactive
3,O=C(O)CCn1cc(C=C2C(=O)NC(=S)NC2=O)c(-c2cccc(Br)c2)n1,inactive
4,CCOc1ccc(C2SCC(=O)Nc3c2c(C)nn3C2CCOC(C)(C)C2)cc1 (stereo not given),inactive
5,CC(C)Oc1cccc(C(=O)C2CCCN(C3CCOCC3)C2)c1 (stereo not given),-7.9 (active)
6,CCNc1nc2[nH]c(=O)c3c(c2s1)OC(N)=C(C#N)C3c1cccs1 (stereo not given),inactive
7,O=C(Nc1cccc(OC(=O)N2CCCCC2)c1)N1CCOCC1,inactive
8,C=CC12CN(C)[C@@H]3C4CO[C@H](C[C@H]41)[C@]1(C(=O)Nc4ccccc41)[C@@H]32 (stereo not given in full),-8.82 (active)
9,CCN(CC)P(=O)(Oc1cccc(C)c1)N(CC)CC,inactive
10,COc1cccc(CN2CCCC(C(=O)c3ccccc3SC)C2)c1O (stereo not given),inactive
11,COc1cc(-n2c(=S)[nH]c3ccc(C)cc3c2=O)c(Cl)cc1Cl,inactive
12,CC(c1ccccc1)(c1ccccc1)c1ccncc1,inactive
13,O=C1CC(=O)N(Cc2ccccc2)C(=O)N1CCCCCCN1C(=O)CC(=O)N(Cc2ccccc2)C1=O,inactive
14,Cc1ccc(CN2CCCC(C(=O)c3ccc4c(c3)OCO4)C2)cc1C (stereo not given),-7.27 (active)
15,CCCCn1c(=O)c(C(=O)Nc2ccccc2Cl)c(O)c2ccccc21,inactive
16,CCC(C)n1c(O)c(/C=N/Nc2nc3c(c(=O)n(C)c(=O)n3C)n2C)c(=O)[nH]c1=S (stereo not given),inactive
17,CCCCCn1c(=O)c(C(=O)NCc2ccccc2)c(O)c2ccccc21,inactive
18,Cc1cccc(OP(=O)(Oc2cccc(C)c2)OC(c2ccccc2)C(F)(F)F)c1 (stereo not given),-7.67 (active)
19,CCOC(=O)C1(Cc2ccc(Cl)cc2)CCN(C(C)CCn2cccn2)CC1 (stereo not given),inactive
20,O=C(Cc1ccc(Cl)cc1)NCCN1CCN(C(=O)Cc2ccc(Cl)cc2)CC1,inactive
21,OC(Cn1c2ccccc2c2ccccc21)C[n+]1ccccc1 (stereo not given),inactive
22,CCCCCn1c(=O)c(C(=O)Nc2c(C)n(C)n(-c3ccccc3)c2=O)c(O)c2ccccc21,-7.47 (active)
23,Cc1ccsc1C(=O)C1CCCN(Cc2ccc(O)cc2)C1 (stereo not given),inactive
24,CN1CCN(/N=C/c2c[nH]c3ccccc23)CC1,inactive
25,Cc1cccc(-n2c(O)c(/C=N/N3CCOCC3)c(=O)[nH]c2=S)c1,inactive
